Reference: ChEMBL document CHEMBL1123566, “Synthesis and cardiac electrophysiological activity of 2- and 3-[(substituted phenyl)alkyl]quinuclidines. Structure-activity relationships” (1987)
“And” between values parts separate entries of the source, which are not always exact repeats. Equal values may be shown once.

Key:
Canis familiaris [1] = species: Canis familiaris; assay: In vitro electrophysiological evaluation in canine cardiac Purkinje fibres reported as percent change Vmax at 10 uM at concentration range of 1-100 uM; assay type: functional; conditions: Canis lupus familiaris, Purkinje fiber
How it was run: (§1)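 Canine cardiac Purkinje fibres, intracellular microelectrode recording, paced at a basic cycle length of 1 s. APD95 and Vmax read simultaneously. Compound: 10 mM stock in deionized water, diluted into Tyrode's solution, tested over the stated concentration range. Each fibre used once as its own control. Result is % change from control, given at 10 µM or as the maximum with its concentration. M = <10% decrease or an increase in Vmax.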

Canis familiaris [2] = species: Canis familiaris; assay: In vitro electrophysiological evaluation in canine cardiac ventricular muscle reported as maximum % change for functional refractory period (FRP) at 1-100 uM concentration range; concentration at which it occurred is 100 uM; design: species or system Canis lupus familiaris, Muscle tissue
How it was run: (§2)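 Canine right ventricle and papillary muscle strips in oxygenated Tyrode's solution, fitted with stimulating and recording electrodes. The extra-stimulus conduction-interval method was adapted for in vitro use. FRP and CT were read from a conduction-interval curve before and after various compound concentrations, and expressed as percent change from control. Compounds were taken from 10 mM deionized-water stock into Tyrode's. Each strip was used once as its own control.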

Canis familiaris [3] = species: Canis familiaris; assay: In vitro electrophysiological evaluation in canine cardiac Purkinje fibres reported as % change for action potential duration at 10 uM at 1-100 uM concentration range; assay type: functional, Canis lupus familiaris, Purkinje fiber; how it was run: as §1
Canis familiaris [4] = species: Canis familiaris; assay: In vitro electrophysiological evaluation in canine cardiac ventricular muscle reported as maximum % change for conduction time(CT) at 1-100 uM concentration range; concentration at which it occurred is 100 uM; assay type: functional, Canis lupus familiaris, Muscle tissue; how it was run: as §2
Canis familiaris [5] = species: Canis familiaris; assay: In vitro electrophysiological evaluation in canine cardiac occurred is 100 uM; assay type: functional; conditions: Canis lupus familiaris; Heart
Canis familiaris [6] = species: Canis familiaris; assay: In vitro electrophysiological evaluation in canine cardiac ventricular muscle reported as % change for the functional refractory period (FRP) at 10 uM at concentration range of 0.1-100 uM; design: species or system Canis lupus familiaris, Muscle tissue; how it was run: as §2
Canis familiaris [7] = species: Canis familiaris; assay: In vitro electrophysiological evaluation in canine cardiac ventricular muscle reported as maximum % change for conduction time(CT) at 0.1-100 uM concentration range; Minimal (<10% decrease or increase in CT).; assay type: functional, Canis lupus familiaris, Muscle tissue; how it was run: as §2
Canis familiaris [8] = species: Canis familiaris; assay: In vitro electrophysiological evaluation in canine cardiac ventricular muscle reported as % change for the functional refractory period (FRP) at 10 uM at concentration range of 1-100 uM; design: species or system Canis lupus familiaris, Muscle tissue; how it was run: as §2
Canis familiaris [9] = species: Canis familiaris; assay: In vitro electrophysiological evaluation in canine cardiac ventricular muscle reported as % change for conduction time(CT) at 10 uM at 0.1-100 uM concentration range; Minimal (<10% decrease or increase in CT).; assay type: functional, Canis lupus familiaris, Muscle tissue
Canis familiaris [10] = species: Canis familiaris; assay: In vitro electrophysiological activity in canine cardiac occurred is 10 uM.; assay type: functional, Canis lupus familiaris, Heart
Canis familiaris [11] = species: Canis familiaris; assay: In vitro electrophysiological evaluation in canine cardiac ventricular muscle reported as % change for conduction time(CT) at 10 uM at 1-100 uM concentration range; Minimal (<10% decrease or increase in CT).; assay type: functional, Canis lupus familiaris, Muscle tissue
Canis familiaris [12] = species: Canis familiaris; assay: In vitro electrophysiological evaluation in canine cardiac Purkinje fibres reported as % change for action potential duration at a concentration of 10 uM; assay type: functional, Canis lupus familiaris, Purkinje fiber; how it was run: as §1
Canis familiaris [13] = species: Canis familiaris; assay: In vitro electrophysiological evaluation in canine cardiac ventricular muscle reported as maximum % change for conduction time(CT) at 0.1-100 uM concentration range; concentration at which it occurred is 100 uM; assay type: functional, Canis lupus familiaris, Muscle tissue; how it was run: as §2
Canis familiaris [14] = species: Canis familiaris; assay: In vitro electrophysiological evaluation in canine cardiac ventricular muscle reported as maximum % change for functional refractory period (FRP) at 0.1-100 uM concentration range; concentration at which it occurred is 100 uM; design: species or system Canis lupus familiaris, Muscle tissue; how it was run: as §2
Canis familiaris [15] = species: Canis familiaris; assay: In vitro electrophysiological activity in canine cardiac occurred is 100 uM.; assay type: functional, Canis lupus familiaris, Heart

CCOC(=O)C(CC1C(=O)C2CCN1CC2)C(=O)c1ccc(Cl)c(NS(C)(=O)=O)c1.Cl (stereo not given)
Vmax (Canis familiaris [1]): -11% and -10% | FRP (Canis familiaris [2]): 15% | APD95 (Canis familiaris [3]): -4% | CT (Canis familiaris [4]): 14% | Vmax (Canis familiaris [5]): -19% and -21% | FRP (Canis familiaris [6]): 5% and -7% and 6% | CT (Canis familiaris [7]): <10% | FRP (Canis familiaris [8]): 10% | CT (Canis familiaris [9]): <10% | APD95 (Canis familiaris [10]): 9% | CT (Canis familiaris [11]): <10% | APD95 (Canis familiaris [12]): 9% | CT (Canis familiaris [13]): 12% | FRP (Canis familiaris [14]): 12% and 5% and 14% | APD95 (Canis familiaris [15]): -16%
